In ChEMBL document CHEMBL4007422 (J Med Chem, 2017):
Activity calls are given as the source filed them. No cut-off for these calls is given here.

Assays:
[1] = target: 5-hydroxytryptamine receptor 2A (Homo sapiens) (UniProt P28223); experiment: Displacement of [3H]-Ketanserine from recombinant human 5-HT2A receptor expressed in CHOK1 cell membranes after 60 mins by microbeta scintillation counting analysis
[2] = target: T1, 5-hydroxytryptamine receptor 1A (Homo sapiens) (UniProt P08908); experiment: Displacement of [3H]-8-OH-DPAT from recombinant human 5-HT1A receptor expressed in HEK293 EBNA cell membranes after 120 mins by microbeta scintillation counting analysis
T1 sequence (whole entry): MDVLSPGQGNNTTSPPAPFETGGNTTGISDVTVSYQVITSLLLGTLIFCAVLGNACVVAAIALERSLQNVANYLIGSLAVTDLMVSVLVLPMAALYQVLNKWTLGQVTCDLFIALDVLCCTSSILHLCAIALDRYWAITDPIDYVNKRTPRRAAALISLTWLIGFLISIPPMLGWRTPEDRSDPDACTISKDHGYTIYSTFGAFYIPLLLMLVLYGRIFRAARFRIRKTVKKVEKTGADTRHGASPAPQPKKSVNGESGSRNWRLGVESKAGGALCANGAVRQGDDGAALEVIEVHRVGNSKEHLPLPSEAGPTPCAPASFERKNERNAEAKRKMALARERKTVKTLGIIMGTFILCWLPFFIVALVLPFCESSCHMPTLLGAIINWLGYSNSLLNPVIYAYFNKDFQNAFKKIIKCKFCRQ

[3] = target: T2, 5-hydroxytryptamine receptor 2C (Homo sapiens) (UniProt P28335); experiment: Displacement of [3H]-Mesulergine from recombinant human 5-HT2C receptor expressed in HEK293 cell membranes after 180 mins by microbeta scintillation counting analysis
T2 sequence (whole entry): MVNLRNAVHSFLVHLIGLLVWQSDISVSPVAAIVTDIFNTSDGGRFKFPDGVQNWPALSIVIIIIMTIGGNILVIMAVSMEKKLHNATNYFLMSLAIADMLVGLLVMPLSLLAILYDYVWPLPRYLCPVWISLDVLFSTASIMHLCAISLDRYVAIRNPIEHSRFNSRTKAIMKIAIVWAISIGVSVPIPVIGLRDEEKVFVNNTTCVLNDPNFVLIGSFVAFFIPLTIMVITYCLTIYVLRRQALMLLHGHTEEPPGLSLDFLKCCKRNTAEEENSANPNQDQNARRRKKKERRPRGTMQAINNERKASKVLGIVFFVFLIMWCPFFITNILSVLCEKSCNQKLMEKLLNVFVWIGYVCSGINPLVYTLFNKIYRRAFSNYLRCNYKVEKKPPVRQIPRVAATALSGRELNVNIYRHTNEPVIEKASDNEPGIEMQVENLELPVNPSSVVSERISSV

[4] = target: 5-hydroxytryptamine receptor 4 (Homo sapiens) (UniProt Q13639); experiment: Displacement of [3H]-GR113808 from recombinant human 5-HT4B receptor expressed in Chem1 cell membranes after 120 mins by microbeta scintillation counting analysis
[5] = target: 5-hydroxytryptamine receptor 7 (Rattus norvegicus) (UniProt P32305); experiment: Binding affinity to recombinant rat 5-HT7 receptor expressed in CHOK1 cells assessed as inhibition of 5-HT stimulated cAMP accumulation after 4 hrs by luciferase reporter gene assay; type: cell-based
Cytochrome P450 2D6 = Cytochrome P450 2D6 (Homo sapiens, UniProt P10635); experiment: Inhibition of CYP2D6 in human liver microsomes in presence of NADPH by LC-MS/MS analysis
[6] = Cmax in Wistar rat at 10 mg/kg, po by LC-MS/MS analysis; type: ADME, organism-based; design: dose 10 mg/kg, route oral; conditions: in vivo
[7] = (§1) AUC (0 to t) in Wistar rat at 10 mg/kg, po by LC-MS/MS analysis; type: ADME, organism-based; conditions: Wistar, in vivo
[8] = (§2) Oral bioavailability in Wistar rat at 10 mg/kg by LC-MS/MS analysis; type: ADME, organism-based; conditions: Wistar, in vivo
[9] = Half life in Wistar rat at 10 mg/kg, iv by LC-MS/MS analysis; type: ADME, organism-based; conditions: in vivo
[10] = Apparent volume of distribution in Wistar rat at 10 mg/kg, iv by LC-MS/MS analysis; type: ADME, organism-based; conditions: in vivo, read-out: Vz
[11] = Clearance in Wistar rat at 10 mg/kg, iv by LC-MS/MS analysis; type: ADME, organism-based; conditions: in vivo
Cytochrome P450 3A4 = Cytochrome P450 3A4 (Homo sapiens, UniProt P08684)
[12] = target: T3, 5-hydroxytryptamine receptor 6 (Homo sapiens, UniProt P50406); experiment: Displacement of [3H]-LSD from recombinant human 5-HT6 receptor expressed in HEK293 cells after 60 mins; type: cell-based
[13] = target: T3, 5-hydroxytryptamine receptor 6; experiment: Antagonist activity at recombinant human 5-HT6 receptor expressed in CHO cells assessed as inhibition of 5-HT stimulated cAMP accumulation after 4 hrs by luciferase reporter gene assay; type: functional, cell-based
Summary of the method: (§3)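 Stable CHO line expressing recombinant human 5-HT6 receptor with a pCRE-luciferase reporter, a nonradioactive cell-based format. Output is Kb (nM), the mean of duplicate experiments, with Imax (%) also reported.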

[14] = target: T3, 5-hydroxytryptamine receptor 6; experiment: Antagonist activity at recombinant human 5-HT6 receptor expressed in CHO cells assessed as inhibition of 5-HT stimulated cAMP accumulation after 4 hrs by luciferase reporter gene assay relative to control; type: functional, cell-based; summary of the method: as §3
[15] = Ratio of drug uptake in Wistar rat brain to plasma at 10 mg/kg, po by LC-MS/MS analysis; type: ADME, organism-based; conditions: read-out: BPR
Rattus norvegicus [16] = experiment: Reversal of time-induced amnesia in Wistar rat at 10 mg/kg, po administered 60 mins prior to testing measured for 3 mins by object recognition test; type: functional, organism-based
Summary of the method: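 Time-induced object recognition task in rats. Oral dosing at 1, 3 and 10 mg/kg given 60 min before the test; vehicle water for injection 1 mL/kg p.o.; n = 7−12/group. Exploration of novel versus familiar object compared by paired t-test.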

Rattus norvegicus [17] = experiment: Increase in acetylcholine level in Wistar rat ventral hippocampus at 1 mg/kg, sc after 4 hrs in presence of 1 mg/kg of donepezil administered sc by LC-MS/MS based microdialysis method relative to control; type: functional
Rattus norvegicus [18] = experiment: Reversal of time-induced amnesia in Wistar rat at 1 to 3 mg/kg, sc administered 60 mins prior to testing measured for 3 mins by object recognition test; type: functional, organism-based
Rattus norvegicus [19] = experiment: as §1; type: ADME, organism-based; conditions: in vivo
Rattus norvegicus [20] = experiment: as §2; type: ADME, organism-based; conditions: in vivo

Sequence of Cytochrome P450 2D6 (P10635 whole entry): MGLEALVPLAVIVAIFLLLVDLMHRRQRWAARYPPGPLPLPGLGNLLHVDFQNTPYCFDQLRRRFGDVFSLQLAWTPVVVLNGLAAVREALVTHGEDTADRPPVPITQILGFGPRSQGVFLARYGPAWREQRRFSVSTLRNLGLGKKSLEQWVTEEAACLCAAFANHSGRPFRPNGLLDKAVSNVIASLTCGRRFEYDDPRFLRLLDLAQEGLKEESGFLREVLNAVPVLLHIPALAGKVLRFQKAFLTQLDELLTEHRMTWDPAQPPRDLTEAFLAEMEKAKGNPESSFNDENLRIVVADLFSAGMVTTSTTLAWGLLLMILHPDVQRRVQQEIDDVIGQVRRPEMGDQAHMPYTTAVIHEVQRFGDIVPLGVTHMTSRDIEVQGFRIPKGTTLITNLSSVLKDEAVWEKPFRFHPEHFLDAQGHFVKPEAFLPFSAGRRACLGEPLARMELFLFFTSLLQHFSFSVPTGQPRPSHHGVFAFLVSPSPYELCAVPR
T3 sequence (P50406 whole entry): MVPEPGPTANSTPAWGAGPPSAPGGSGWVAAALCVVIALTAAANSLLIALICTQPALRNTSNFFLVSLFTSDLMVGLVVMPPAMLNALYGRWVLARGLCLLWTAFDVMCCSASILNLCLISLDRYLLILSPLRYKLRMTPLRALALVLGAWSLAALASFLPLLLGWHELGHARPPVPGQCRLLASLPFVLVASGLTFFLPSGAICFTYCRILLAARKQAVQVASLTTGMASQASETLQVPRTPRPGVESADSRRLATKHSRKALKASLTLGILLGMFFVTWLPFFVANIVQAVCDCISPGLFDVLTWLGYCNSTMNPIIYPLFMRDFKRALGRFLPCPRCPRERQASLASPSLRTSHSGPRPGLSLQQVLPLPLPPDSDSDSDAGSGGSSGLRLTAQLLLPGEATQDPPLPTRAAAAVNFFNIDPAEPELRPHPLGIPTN
Sequence of 5-hydroxytryptamine receptor 4 (Homo sapiens) (Q13639 whole entry): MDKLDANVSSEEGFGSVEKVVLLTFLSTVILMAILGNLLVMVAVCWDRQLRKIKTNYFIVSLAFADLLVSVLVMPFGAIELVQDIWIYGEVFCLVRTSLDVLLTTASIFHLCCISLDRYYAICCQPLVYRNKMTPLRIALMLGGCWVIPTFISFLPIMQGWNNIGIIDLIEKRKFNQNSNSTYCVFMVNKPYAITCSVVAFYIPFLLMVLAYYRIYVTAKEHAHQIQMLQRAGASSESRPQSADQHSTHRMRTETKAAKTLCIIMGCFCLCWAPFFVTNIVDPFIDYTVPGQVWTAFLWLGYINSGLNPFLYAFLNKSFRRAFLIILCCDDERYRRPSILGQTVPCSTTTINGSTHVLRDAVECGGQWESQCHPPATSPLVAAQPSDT
Sequence of 5-hydroxytryptamine receptor 7 (Rattus norvegicus) (P32305 whole entry): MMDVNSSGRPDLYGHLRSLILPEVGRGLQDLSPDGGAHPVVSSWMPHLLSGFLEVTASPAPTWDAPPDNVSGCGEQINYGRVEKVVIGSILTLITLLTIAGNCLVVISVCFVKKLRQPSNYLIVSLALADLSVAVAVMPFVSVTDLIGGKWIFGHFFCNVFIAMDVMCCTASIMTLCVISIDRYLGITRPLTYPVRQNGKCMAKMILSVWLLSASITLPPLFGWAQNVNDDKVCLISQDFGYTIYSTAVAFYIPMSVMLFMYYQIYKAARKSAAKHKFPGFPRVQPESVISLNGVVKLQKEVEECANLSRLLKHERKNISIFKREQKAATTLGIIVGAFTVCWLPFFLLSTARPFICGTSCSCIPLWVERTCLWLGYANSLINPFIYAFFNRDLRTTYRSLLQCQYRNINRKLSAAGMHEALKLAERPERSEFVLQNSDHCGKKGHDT
Sequence of Cytochrome P450 3A4 (P08684 whole entry): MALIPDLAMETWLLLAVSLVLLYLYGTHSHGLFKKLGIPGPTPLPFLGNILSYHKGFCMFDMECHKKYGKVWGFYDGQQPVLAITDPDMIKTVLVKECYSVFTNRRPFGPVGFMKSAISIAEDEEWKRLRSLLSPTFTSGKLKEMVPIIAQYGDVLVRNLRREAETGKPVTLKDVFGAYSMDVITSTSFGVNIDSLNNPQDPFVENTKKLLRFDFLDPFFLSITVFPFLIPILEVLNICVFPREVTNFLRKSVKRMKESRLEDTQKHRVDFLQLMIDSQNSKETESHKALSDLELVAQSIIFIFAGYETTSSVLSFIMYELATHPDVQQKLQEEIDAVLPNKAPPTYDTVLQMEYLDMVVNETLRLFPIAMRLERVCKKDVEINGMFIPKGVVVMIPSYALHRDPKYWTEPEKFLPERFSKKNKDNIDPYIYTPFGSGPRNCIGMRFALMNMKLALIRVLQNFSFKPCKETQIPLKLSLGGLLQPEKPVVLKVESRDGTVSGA
Sequence of 5-hydroxytryptamine receptor 2A (Homo sapiens) (P28223 whole entry): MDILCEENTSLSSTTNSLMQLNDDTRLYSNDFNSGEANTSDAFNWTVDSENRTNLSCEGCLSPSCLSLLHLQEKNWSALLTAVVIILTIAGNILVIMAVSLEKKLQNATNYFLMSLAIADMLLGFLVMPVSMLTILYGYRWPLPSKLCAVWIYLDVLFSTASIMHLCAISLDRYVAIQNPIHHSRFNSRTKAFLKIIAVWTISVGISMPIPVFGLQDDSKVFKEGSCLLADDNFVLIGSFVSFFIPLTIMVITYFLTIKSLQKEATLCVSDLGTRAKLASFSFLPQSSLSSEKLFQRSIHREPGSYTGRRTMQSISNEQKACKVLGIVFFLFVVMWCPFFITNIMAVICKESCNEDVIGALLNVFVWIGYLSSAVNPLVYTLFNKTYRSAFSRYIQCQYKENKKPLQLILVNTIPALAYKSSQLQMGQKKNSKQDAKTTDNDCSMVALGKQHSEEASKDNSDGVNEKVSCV

SMILES	Activity [1]	Activity [2]	Activity [3]	Activity [4]	Activity [5]	IC50 (Cytochrome P450 2D6)	Cmax [6]	AUC(0-t) [7]	bioavailability [8]	half-life [9]	Vd [10]	clearance [11]	IC50 (Cytochrome P450 3A4)	Ki [12]	Kb [13]	Imax [14]	further results
CC12CC3CC(C)(C1)CC(N)(C3)C2 [MEMANTINE]	–	–	–	–	–	–	–	–	–	–	–	–	–	–	–	–	Activity (Rattus norvegicus [17]): 1203%
CN1CCN(Cc2cn(S(=O)(=O)c3ccc(F)cc3)c3ccccc23)CC1	Active	inactive	inactive	inactive	inactive	–	125 ng/mL	221 ng·h/mL	17.5%	1.5 h	6.3 L/kg	75 mL/min/kg	–	0.00876 µM	0.0123 µM	98%	–
CN(C)CCCOc1ccc2[nH]nc(S(=O)(=O)c3cccc4ccccc34)c2c1	–	–	–	–	–	–	–	–	–	–	–	–	–	–	–	–	Activity (Rattus norvegicus [18]): Active
COc1ccc2c(c1)c(CN1CCCN(C)CC1)cn2S(=O)(=O)c1ccc(C(C)C)cc1.Cl.Cl	Active	inactive	inactive	inactive	inactive	1.9 µM	22 ng/mL	–	–	5.7 h	49.5 L/kg	–	2.2 µM	–	–	–	AUCt (Rattus norvegicus [19]): 157 ng·h/mL; F (Rattus norvegicus [20]): 4%

Continued, in another order:

Activity [1]	Activity [2]	Activity [3]	Activity [4]	Activity [5]	IC50 (Cytochrome P450 2D6)	Cmax [6]	AUC(0-t) [7]	bioavailability [8]	half-life [9]	Vd [10]	clearance [11]	IC50 (Cytochrome P450 3A4)	Ki [12]	Kb [13]	Imax [14]	SMILES	further results
Active	inactive	inactive	inactive	inactive	33.5 µM	56.4 ng/mL	151 ng·h/mL	4.9%	1.12 h	5.3 L/kg	54 mL/min/kg	1.85 µM	–	–	–	COc1ccc2c(c1)c(CN1CCN(C)CC1)cn2S(=O)(=O)c1ccc(C(C)C)cc1.CS(=O)(=O)O.CS(=O)(=O)O	–
Active	inactive	inactive	inactive	inactive	7.7 µM	1900 ng/mL	7740 ng·h/mL	91.4%	1.93 h	3.2 L/kg	19.5 mL/min/kg	1.4 µM	0.004 µM	0.014 µM	99%	CC(C)c1ccc(S(=O)(=O)n2cc(CN3CCN(C)CC3)c3cc(F)ccc32)cc1.Cl.Cl	Kp [15]: 0.95; Activity (Rattus norvegicus [16]): Active
–	inactive	inactive	inactive	inactive	12.6 µM	55 ng/mL	249 ng·h/mL	13.5%	2.52 h	19.2 L/kg	92 mL/min/kg	1.71 µM	–	–	–	COc1ccc2c(c1)c(CN1CCN(C)CC1)cn2S(=O)(=O)c1ccc(F)cc1.CS(=O)(=O)O.CS(=O)(=O)O	–
Active	inactive	inactive	inactive	inactive	9.7 µM	45.6 ng/mL	138 ng·h/mL	10.7%	2.12 h	6.1 L/kg	65 mL/min/kg	–	0.0116 µM	0.0098 µM	98%	COc1cccc2c1c(CN1CCN(C)CC1)cn2S(=O)(=O)c1ccc(C(C)C)cc1.Cl.Cl	–
Active	inactive	inactive	inactive	inactive	> 10 µM	1220 ng/mL	2220 ng·h/mL	21.4%	0.89 h	1.2 L/kg	14.9 mL/min/kg	> 10 µM	–	–	–	CN1CCN(Cc2cn(S(=O)(=O)c3ccccc3)c3ccccc23)CC1.Cl.Cl	Kp [15]: 0.82; Activity (Rattus norvegicus [16]): Active
